Hits are enriched below; roughly 3.1% of the tested compounds scored in any of these assays.
OX1R antag-1: antagonists of human orexin 1 receptor (OX1R). inhibition, % at 6.6 µM. OX1R-expressing cells, FRET antagonist read-out. 1.8% of 330,000 active; in the data active = inhibition mostly above about 38%, no sharp cut-off; inactive = mostly below about 40%;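 note: 0% = agonist challenge alone and 100% = reference antagonist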
CHO parental Ca: ATP-evoked calcium signal inhibitors, parental CHO, primary screen, counter-screen for OX1R antagonist project, cell-based, fluorescence, Fluo-8 calcium dye | parental CHO-K1, ATP-induced calcium, Fluo-8 fluorescence | inhibition, % at 5.6 µM | 0.63% of 330,000 active;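 active = inhibition above that plate's mean sample inhibition plus 3 SD, cut at about 26% in these data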;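 note: 0% = ATP-challenged DMSO wells and 100% = DMSO wells without ATP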
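test system = CHO parental line | reagent = ATP stimulus | measured by = intracellular calcium via Fluo-8 no-wash fluorescent dye | control set = ATP and no-ATP DMSO wells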
OX1R antag-2: OX1R (HCRTR1) antagonists, primary screen, fluorescence, CHO/OX1R cells, Fluo-8 calcium, orexin A; Orexin/Hypocretin receptor type 1 (Homo sapiens), O43613; Fluo-8 calcium fluorescence; inhibition, % at 5 µM; 0.43% of 330,000 active; AID 434989, 2010;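 active = inhibition above its plate's threshold, mean inhibition of all tested compounds on the plate plus 3 SD, cut at about 37% in these data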;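 note: 0% = orexin A challenge wells and 100% = SB-334867-A antagonist wells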
GPR7 antag: GPR7 receptor antagonists, primary screen, cell-based, fluorescence, single concentration; Neuropeptides B/W receptor type 1 (Homo sapiens), P48145; GPR7-expressing cells, fluorescence antagonist assay; inhibition, % at 4.4 µM; 1.1% of 290,000 active; in the data active = inhibition above about 16%, passing the limit was not always enough;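 note: cells stimulated with the agonist NPW; 0% = agonist with vehicle and 100% = vehicle without agonist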
Target sequence (P48145 whole entry, looked up): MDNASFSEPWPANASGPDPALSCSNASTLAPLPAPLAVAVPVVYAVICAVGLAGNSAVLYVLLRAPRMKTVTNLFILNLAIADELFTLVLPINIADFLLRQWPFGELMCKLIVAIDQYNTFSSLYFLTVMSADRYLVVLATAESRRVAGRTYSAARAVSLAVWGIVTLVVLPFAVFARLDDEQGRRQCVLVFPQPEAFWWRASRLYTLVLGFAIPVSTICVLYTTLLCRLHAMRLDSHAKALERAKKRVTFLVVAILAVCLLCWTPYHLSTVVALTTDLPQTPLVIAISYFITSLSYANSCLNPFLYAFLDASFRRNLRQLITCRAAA
GalR3 antagonist: GalR3 antagonists in HEK293 cells, primary screen, cell-based, fluorescence readout; HEK293 GalR3-CNG cAMP membrane potential fluorescence; galR3 body fused to GalR1 C-terminus; inhibition, % at 3 µM; 0.44% of 360,000 active; AID 651719, 2012;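 active = inhibition above the screen-wide average plus 3 SD, cut at about 13% in these data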;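 note: forskolin and galanin both at EC90 stimulate the cells; cAMP rise reported by CNG channel membrane potential dye signal; 0% = forskolin plus galanin with DMSO and 100% = forskolin alone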
Target sequence (O60755 1-299 limits assumed): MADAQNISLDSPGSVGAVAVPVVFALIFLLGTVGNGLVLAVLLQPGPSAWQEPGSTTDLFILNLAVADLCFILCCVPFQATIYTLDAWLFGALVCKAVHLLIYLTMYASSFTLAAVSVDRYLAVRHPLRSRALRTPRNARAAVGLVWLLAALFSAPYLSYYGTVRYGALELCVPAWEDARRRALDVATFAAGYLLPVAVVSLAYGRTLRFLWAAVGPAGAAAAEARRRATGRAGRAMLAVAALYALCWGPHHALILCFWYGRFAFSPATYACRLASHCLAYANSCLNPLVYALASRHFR
OX1R Fluo8 conf: OX1R (HCRTR1) antagonists, confirmation, fluorescence, CHO/OX1R cells, Fluo-8 calcium, orexin A; shares compounds with OX1R antag-2; orexin A calcium Fluo-8 fluorescence; inhibition, % at 5 µM; 38% of 1,100 active; AID 492963, 2010; in the data active = inhibition above about 29%;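 note: 0% = agonist challenge alone and 100% = reference antagonist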
CHO Ca counter: ATP-evoked calcium inhibition in parental CHO, counter-screen for OX1R antagonist project, cell-based, fluorescence, CHO-K1, triplicate; shares compounds with OX1R antag-2; 9.3% of 1,100 active; ATP-induced calcium, Fluo-8 fluorescence; inhibition, % at 5.6 µM;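 active = inhibition above a per-plate limit, the mean inhibition of that plate's test compounds plus 3 SD, cut at about 25% in these data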;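 note: 0% = ATP challenge with DMSO and 100% = DMSO without ATP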
Numbers without * were called inactive.

Screening COc1ccc(OCC(=O)Nn2c(-c3ccc(C)cc3)nc3ccccc3c2=O)cc1 returned OX1R antag-1 19, CHO parental Ca -17, OX1R antag-2 -13, GPR7 antag -7 and GalR3 antagonist -3.
For Cc1ncsc1CCOC(=O)c1ccc(N2CCOCC2)c([N+](=O)[O-])c1 the results were OX1R antag-1 53, CHO parental Ca 18, OX1R antag-2 34, GPR7 antag -15, GalR3 antagonist -2, OX1R Fluo8 conf 13 and CHO Ca counter 21.
Screening CCOC(=O)c1sc(NC(C)=O)cc1C returned OX1R antag-1 12, CHO parental Ca 0, OX1R antag-2 -7, GPR7 antag 0 and GalR3 antagonist -4.
`N#Cc1cc(C(=O)c2cc(Br)ccc2O)cn(Cc2ccccc2)c1=O` gave OX1R antag-1 9, CHO parental Ca 23, OX1R antag-2 24, GPR7 antag -15, GalR3 antagonist -4, OX1R Fluo8 conf 2 and CHO Ca counter 10.
Screening COc1ccc(S(=O)(=O)n2nc(-c3cc(OC)c(OC)c(OC)c3)cc2N)cc1OC returned OX1R antag-1 16, CHO parental Ca -20, OX1R antag-2 -37, GPR7 antag -1 and GalR3 antagonist -1.
Screening CCCCn1c(=O)[nH]c2nc3cc(N)ccc3nc2c1=O returned OX1R antag-1 39, CHO parental Ca 36, OX1R antag-2 61*, GPR7 antag 6, GalR3 antagonist -2, OX1R Fluo8 conf 35* and CHO Ca counter 29*.
Cc1ncc(CO)c2c1Oc1nc(-c3ccccc3F)nc(SCC(=O)N(C)c3ccccc3)c1C2 was read as OX1R antag-1 31, CHO parental Ca -4, OX1R antag-2 31, GPR7 antag -11, OX1R Fluo8 conf 17 and CHO Ca counter -16.
`Cc1ccc(-c2nc3cc(Cl)ccc3o2)cc1` gave OX1R antag-1 12, CHO parental Ca -3, OX1R antag-2 -10, GPR7 antag 2 and GalR3 antagonist 1.
Screening Cc1sc(NC(=O)CN2CCOCC2)nc1-c1ccc2c(c1)CCN2S(=O)(=O)c1ccccc1 returned OX1R antag-1 20, CHO parental Ca 22, OX1R antag-2 42, GPR7 antag 6, GalR3 antagonist -7, OX1R Fluo8 conf 18 and CHO Ca counter 28*.
`Cc1cccc(CN2CCN(c3nc4nonc4nc3NC3CC3)CC2)c1` gave OX1R antag-1 38, CHO parental Ca -27, OX1R antag-2 -23, GPR7 antag -6 and GalR3 antagonist -1.
COc1ccc(CCNC(=O)c2cc(-c3ccncc3)nc3c(Cl)cccc23)cc1OC was read as OX1R antag-1 39, CHO parental Ca -36, OX1R antag-2 -33, GPR7 antag 7 and GalR3 antagonist -2.
`O=C(Nc1ccc(OC(F)(F)F)cc1)N1CCN(c2ccnc3cc(Cl)ccc23)CC1` gave OX1R antag-1 16, CHO parental Ca -2, OX1R antag-2 24, GPR7 antag -7, GalR3 antagonist -4, OX1R Fluo8 conf 19 and CHO Ca counter 35*.
Screening CCN(CC)c1ccc(C(=O)N/N=C/c2ccc(OC)cc2OC)cc1 returned OX1R antag-1 77, CHO parental Ca -31, OX1R antag-2 41*, GPR7 antag 0, GalR3 antagonist -3, OX1R Fluo8 conf 34* and CHO Ca counter -11.
For Cc1nn(-c2ccccc2)c(C)c1/C=N/NC(=O)c1cc(-c2cccs2)[nH]n1 the results were OX1R antag-1 51, CHO parental Ca -15, OX1R antag-2 41, GPR7 antag 9, GalR3 antagonist 1, OX1R Fluo8 conf 65* and CHO Ca counter -11.
For Cc1cccc2c1N(CCOc1ccccc1Cl)C(=O)C2=O the results were OX1R antag-1 22, CHO parental Ca -16, OX1R antag-2 -5, GPR7 antag 14 and GalR3 antagonist -6.
For O=C1OC(/C=C/c2ccccc2)=NC/1=C\c1cccnc1 the results were OX1R antag-1 23, CHO parental Ca 6, OX1R antag-2 50*, GPR7 antag -6, GalR3 antagonist -4, OX1R Fluo8 conf 4 and CHO Ca counter 1.
`COc1cccc(NC(=O)CN(c2ccccc2OC)S(=O)(=O)c2cccs2)c1` gave OX1R antag-1 21, CHO parental Ca -16, OX1R antag-2 36, GalR3 antagonist -4, OX1R Fluo8 conf 14 and CHO Ca counter -8.
COc1ccc(/C=C/C(=O)Nc2ccc(OC)nc2)cc1 was read as OX1R antag-1 10, CHO parental Ca -1, OX1R antag-2 -4, GPR7 antag 0 and GalR3 antagonist -2.
`Cc1ccccc1NC(=O)N(C)[C@H]1C[C@H]2c3[nH]c4c(-c5ccc6c(c5)OCO6)cccc4c3CCN2C(=O)[C@H]1[C@H](C)O` gave GalR3 antagonist -6.
Screening COc1ccc(N(Cc2cc(=O)[nH]c3ccccc23)C(C)=O)cc1 returned OX1R antag-1 5, CHO parental Ca -6, OX1R antag-2 -3, GPR7 antag 7 and GalR3 antagonist -11.
For O=C(COc1cccc2c1CCN(Cc1ccc(Br)cc1)C2=O)N1CCOCC1 the results were OX1R antag-1 7, CHO parental Ca -17, OX1R antag-2 -33, GPR7 antag 18 and GalR3 antagonist -1.
`COc1ccc(C(=O)CC2(O)C(=O)N(CN3CCOCC3)c3ccc(Br)cc32)cc1` (stereo unspecified) gave GalR3 antagonist -7.
`COc1ccc2c(COC(=O)c3cccc(S(=O)(=O)NCC(C)C)c3)cc(=O)oc2c1` gave OX1R antag-1 34, CHO parental Ca 15, OX1R antag-2 46*, GPR7 antag 9, GalR3 antagonist -6, OX1R Fluo8 conf 42* and CHO Ca counter 5.
CCOC(=O)c1c(C)[nH]c(C)c1C(=O)COC(=O)c1cccs1 was read as OX1R antag-1 15, CHO parental Ca -22, OX1R antag-2 -3 and GalR3 antagonist -6.
Screening O=C(Nc1cc([N+](=O)[O-])c2[nH]c(=O)c3ccccc3c2c1)C(F)(F)F returned GalR3 antagonist 7.

Assay outcomes deposited in PubChem by The Scripps Research Institute Molecular Screening Center.
